{"source": "paper PMC7616937", "about": "(Chemical communications (Cambridge, England), 2019)", "key": {"[1]": {"assay": "Kinetics of fibrillation by Thioflavin T", "format": "physicochemical", "conditions": "Fig. 3g", "method_in_brief": "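Peptide fibrillation was tracked by Thioflavin T fluorescence, either with peptide alone or with lipid vesicles mimicking mammalian plasma membranes. The vesicles were made of 1,2-dioleoyl-sn-glycero-3-phosphocholine (DOPC), cholesterol and sphingomyelin.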"}, "[2]": {"assay": "Kinetics of fiber formation by TEM imaging", "format": "physicochemical", "conditions": "Fig. 2a, b"}, "neuronal dysfunction": {"test_system": "neuronal dysfunction", "conditions": "observation from the literature, no reference printed at b17; compare b4, ref 7a; cited from earlier work"}}, "note": "Peptide text beside a SMILES is read from it.", "data": [{"compound": "CC(=O)N[C@@H](CCCCN)C(=O)N[C@@H](CC(C)C)C(=O)N[C@H](C(=O)N[C@@H](Cc1ccccc1)C(=O)N[C@@H](Cc1ccccc1)C(=O)N[C@@H](C)C(=O)N[C@@H](CCC(=O)O)C(N)=O)C(C)C", "note": "[Aβ(16-22), Ac-KLVFFAE-NH2] (Ac-KLVFFAE-NH2)", "values": [{"measurement": "ThT fluorescence during kinetic measurement", "setting": "[1]; peptide only, without lipid vesicles, followed for 96 hours", "result": "dramatic increase in fluorescence"}, {"measurement": "effect of addition of lipid vesicles on ThT fluorescence / fibrillation", "setting": "[1]; with DOPC/Chol/Sph lipid vesicles", "result": "inhibition of the fibrillation process"}, {"measurement": "time to mature fibers / completion of self-assembly", "setting": "[2]", "result": "four to seven days"}]}, {"compound": "Aβ(1-42): full length Aβ peptide", "values": [{"measurement": "toxicity", "setting": "neuronal dysfunction", "result": "high toxicity"}]}]}
